This is an account of results in ChEMBL document CHEMBL1154122, “A comprehensive study of Sansalvamide A derivatives: The structure-activity relationships of 78 derivatives in two pancreatic cancer cell lines” (2009).

Square brackets hold non-standard residues; d marks the D form. Peptide text beside a SMILES is read from it. * marks the point of attachment. NMeF = CN[C@@H](Cc1ccccc1)C(=O)O; dNMeF = CN[C@H](Cc1ccccc1)C(=O)O; Tic = O=C(O)[C@@H]1Cc2ccccc2CN1; Cha = N[C@@H](CC1CCCCC1)C(=O)O; NMeL = CN[C@@H](CC(C)C)C(=O)O; dNMeL = CN[C@H](CC(C)C)C(=O)O; dNMeV = CN[C@@H](C(=O)O)C(C)C; NMeV = CN[C@H](C(=O)O)C(C)C; Orn = NCCC[C@H](N)C(=O)O; dAbu = CC[C@@H](N)C(=O)O; Abu = CC[C@H](N)C(=O)O; Cbz = O=C(OCc1ccccc1)*; Bn = c1ccc(C*)cc1; Sar = CNCC(=O)O

A short description of assay [1]: Cytotoxicity against human PL45 cells after 56 hrs by [3H]thymidine uptake assay. It is filed as functional. The method, boiled down: (§1)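 Cells seeded at 2000–2500/well in DMEM with L-glutamine, 10% FBS and 1% penicillin-streptomycin. […] After 56 h, 3H-thymidine was added for 16 h more (72 h total), then cells were harvested and counted (CPM). Inhibition = 1 − CPM treated/DMSO; IC50 taken from curves, mean and SEM.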

The test system of assay [2] is BXPC-3. Description: Cytotoxicity against human BxPC3 cells after 56 hrs by [3H]thymidine uptake assay. It is filed as functional. The method, boiled down: as §1

For `CC[C@H]1NC(=O)[C@H](CC(C)C)NC(=O)[C@H](CC(C)C)NC(=O)[C@H](Cc2ccccc2)NC(=O)[C@H](CC(C)C)NC1=O` (cyclo(FLL[dAbu]L)), the figures for the “growth inhibition (GI)” value in assay [1] and in assay [2] were 12% and 17%, respectively.

Take `CC(C)C[C@@H]1NC(=O)[C@H](Cc2ccccc2)NC(=O)[C@H](CC(C)C)NC(=O)[C@@H](Cc2ccccc2)NC(=O)[C@H](CC(C)C)NC1=O` (cyclo(FLL[dF]L)): the “growth inhibition (GI)” value in assay [1] is on record as 33%; in assay [2] it was 8%.

In the case of `CC(C)C[C@@H]1NC(=O)[C@H](Cc2ccccc2)NC(=O)[C@@H](CC(C)C)N(C)C(=O)[C@@H](C(C)C)N(C)C(=O)[C@H](CC(C)C)NC1=O` (cyclo(FLL[dNMeV][dNMeL])), the “growth inhibition (GI)” value is on record as 22% in assay [1] and 0% in assay [2].

As for `CC(C)C[C@@H]1NC(=O)[C@H](Cc2ccccc2)NC(=O)[C@H](CC(C)C)NC(=O)[C@@H](CO)NC(=O)[C@H](CC(C)C)NC1=O` (cyclo(FLL[dS]L)), the “growth inhibition (GI)” value turned out to be 25% in assay [1] and 22% in assay [2].

For `CC(C)C[C@@H]1NC(=O)[C@H](C(C)C)NC(=O)[C@H](CC(C)C)N(C)C(=O)[C@H](CC(C)C)NC(=O)[C@H](Cc2ccccc2)NC1=O` (cyclo(FL[NMeL]VL)), the entries for the “growth inhibition (GI)” value in assay [1] and in assay [2] were 23% and 52%, respectively.

As to `CC(C)[C@@H]1NC(=O)[C@H](Cc2ccccc2)NC(=O)[C@@H](COCc2ccccc2)NC(=O)[C@H](C(C)C)NC(=O)[C@H](C(C)C)NC1=O` (cyclo(FVVV[dS](Bn))), the figures for the “growth inhibition (GI)” value in assay [1] and in assay [2] were 28% and 17%, respectively.

With `CC(C)[C@@H]1NC(=O)[C@H](Cc2ccccc2)NC(=O)[C@@H](CO)NC(=O)[C@H](C(C)C)NC(=O)[C@H](C(C)C)NC1=O` (cyclo(FVVV[dS])), the “growth inhibition (GI)” value in assay [1] stood at 7%; in assay [2] it was 13%.

For `CC[C@H]1NC(=O)[C@H](C(C)C)NC(=O)[C@H](C(C)C)NC(=O)[C@H](Cc2ccccc2)NC(=O)[C@H](C(C)C)NC1=O` (cyclo(FVV[dAbu]V)), the “growth inhibition (GI)” value in assay [1] was 32%; in assay [2], 26%.

As for `CC(C)[C@@H]1NC(=O)[C@H](Cc2ccccc2)NC(=O)[C@H](C(C)C)NC(=O)[C@@H](COCc2ccccc2)NC(=O)[C@H](C(C)C)NC1=O` (cyclo(FVV[dS](Bn)V)), the “growth inhibition (GI)” value amounted to 0% in assay [1] and 15% in assay [2].

Take `CC(C)[C@@H]1NC(=O)[C@H](Cc2ccccc2)NC(=O)[C@H](C(C)C)NC(=O)[C@@H](CO)NC(=O)[C@H](C(C)C)NC1=O` (cyclo(FVV[dS]V)): the figures for the “growth inhibition (GI)” value in assay [1] and in assay [2] were 18% and 20%, respectively.

In the case of `CC(C)[C@@H]1NC(=O)[C@H](Cc2ccccc2)NC(=O)[C@H](C(C)C)NC(=O)[C@@H](C(C)C)NC(=O)[C@H](C(C)C)NC1=O` (cyclo(FVV[dV]V)), the “growth inhibition (GI)” value in assay [1] turned out to be 25%; in assay [2], 11%.

On to `CC(C)C[C@@H]1NC(=O)[C@H](C(C)C)NC(=O)[C@H](CCCCNC(=O)OCc2ccccc2)NC(=O)[C@H](CC(C)C)N(C)C(=O)[C@H](Cc2ccccc2)NC1=O` (cyclo(F[NMeL]K(Cbz)VL)), for which the “growth inhibition (GI)” value in assay [1] stood at 36%; in assay [2] it was 35%.

Take `CC(C)C[C@@H]1NC(=O)[C@H](C(C)C)NC(=O)[C@H](CCCCN)NC(=O)[C@H](CC(C)C)N(C)C(=O)[C@H](Cc2ccccc2)NC1=O` (cyclo(F[NMeL]KVL)): the “growth inhibition (GI)” value turned out to be 9% in assay [1] and 11% in assay [2].

With `CC(C)C[C@@H]1NC(=O)[C@H](C(C)C)N(C)C(=O)[C@H](CC(C)C)NC(=O)[C@H](CC(C)C)N(C)C(=O)[C@H](Cc2ccccc2)NC1=O` (cyclo(F[NMeL]L[NMeV]L)), the “growth inhibition (GI)” value in assay [1] and in assay [2] was 0% throughout.

Regarding `CC(C)C[C@@H]1NC(=O)[C@H](CC(C)C)N(C)C(=O)[C@H](Cc2ccccc2)NC(=O)[C@H](CC(C)C)N(C)C(=O)[C@H](C(C)C)N(C)C1=O` (cyclo(F[NMeL]L[NMeV][NMeL])), the “growth inhibition (GI)” value in assay [1] and in assay [2] was 0% throughout.

For `CC(C)C[C@@H]1NC(=O)CN(C)C(=O)[C@H](Cc2ccccc2)NC(=O)[C@H](C(C)C)NC(=O)[C@@H](C(C)C)NC1=O` (cyclo(F[Sar]L[dV]V)), the “growth inhibition (GI)” value in assay [1] was 0%; in assay [2], 22%.

Consider `CC(C)C[C@@H]1NC(=O)[C@H](C(C)C)NC(=O)[C@H](CC(C)C)N(C)C(=O)[C@@H](CC(C)C)NC(=O)[C@H](Cc2ccccc2)NC1=O` (cyclo(F[dL][NMeL]VL)), for which the entries for the “growth inhibition (GI)” value in assay [1] and in assay [2] were 25% and 71%, respectively.

On to `CC(C)C[C@@H]1NC(=O)[C@@H](Cc2ccccc2)NC(=O)[C@@H](CC(C)C)NC(=O)[C@@H](C(C)C)NC(=O)[C@H](CCCCNC(=O)OCc2ccccc2)NC1=O` (cyclo(K(Cbz)[dV][dL][dF]L)), for which the “growth inhibition (GI)” value in assay [1] was determined as 12%; in assay [2] it was 38%.

Take `CC(C)C[C@@H]1NC(=O)[C@@H](Cc2ccccc2)NC(=O)[C@@H](CC(C)C)NC(=O)[C@@H](C(C)C)NC(=O)[C@H](CCCCN)NC1=O` (cyclo(K[dV][dL][dF]L)): the “growth inhibition (GI)” value is reported as 0% in assay [1] and 28% in assay [2].

Regarding `CC(C)C[C@@H]1NC(=O)[C@H](CC(C)C)NC(=O)[C@@H]2Cc3ccccc3CN2C(=O)[C@H](CC(C)C)NC(=O)[C@H](C(C)C)NC1=O` (cyclo(LLVL[Tic])), the “growth inhibition (GI)” value came to 35% in assay [1] and 54% in assay [2].

Turning to `CC(C)C[C@@H]1NC(=O)[C@H](CC(C)C)NC(=O)[C@@H](Cc2c[nH]c3ccccc23)NC(=O)[C@H](CC(C)C)NC(=O)[C@H](C(C)C)NC1=O` (cyclo(LLVL[dW])), the “growth inhibition (GI)” value in assay [1] was found to be 18%; in assay [2], 30%.

`CC(C)C[C@@H]1NC(=O)[C@H](CC(C)C)NC(=O)[C@@H](Cc2ccc(O)cc2)NC(=O)[C@H](CC(C)C)NC(=O)[C@H](C(C)C)NC1=O` (cyclo(LLVL[dY])): the results for the “growth inhibition (GI)” value in assay [1] and in assay [2] were 11% and 35%, respectively.

As for `CC(C)C[C@@H]1NC(=O)[C@H](C(C)C)NC(=O)[C@H](CCCN)NC(=O)[C@H](CC(C)C)NC(=O)[C@@H](Cc2ccc(O)cc2)NC1=O` (cyclo(L[Orn]VL[dY])), the “growth inhibition (GI)” value in assay [1] and in assay [2] was 0% in each case.

As for `CC(C)C[C@@H]1NC(=O)[C@@H](Cc2ccccc2)NC(=O)[C@H](C(C)C)NC(=O)[C@@H](CC(C)C)NC(=O)[C@@H](CC(C)C)NC1=O` (cyclo(L[dL][dL]V[dF])), the “growth inhibition (GI)” value in assay [1] came to 21%; in assay [2] it was 23%.

For `CC[C@@H]1NC(=O)[C@H](CC(C)C)NC(=O)[C@H](CC(C)C)NC(=O)[C@H](Cc2ccccc2)NC(=O)[C@H](CC(C)C)NC1=O` (cyclo([Abu]LFLL)), the “growth inhibition (GI)” value in assay [1] and in assay [2] was 0% in each case.

Take `CC[C@@H]1NC(=O)[C@H](CC(C)C)NC(=O)[C@H](CC(C)C)NC(=O)[C@H](Cc2ccccc2)NC(=O)[C@@H](CC(C)C)NC1=O` (cyclo([Abu][dL]FLL)): the “growth inhibition (GI)” value is reported as 23% in assay [1] and 34% in assay [2].

In the case of `CC(C)[C@@H]1NC(=O)[C@H](CC2CCCCC2)NC(=O)[C@H](CO)NC(=O)[C@H](Cc2ccccc2)NC(=O)[C@@H](Cc2ccccc2)N(C)C1=O` (cyclo([Cha]V[dNMeF]FS)), the “growth inhibition (GI)” value in assay [1] worked out at 11%; in assay [2], 34%.

As to `CC(C)C[C@@H]1NC(=O)[C@H](Cc2ccccc2)NC(=O)[C@H](CC(C)C)NC(=O)[C@@H](C(C)C)N(C)C(=O)[C@H](CC2CCCCC2)NC1=O` (cyclo([Cha][dNMeV]LFL)), the “growth inhibition (GI)” value in assay [1] came out at 30%; in assay [2] it was 49%.

Consider `CC(C)C[C@@H]1NC(=O)[C@H](CC(C)C)NC(=O)[C@H](Cc2ccccc2)N(C)C(=O)[C@H](CC(C)C)NC(=O)[C@H](C(C)C)NC1=O` (cyclo([NMeF]LLVL)), for which the figures for the “growth inhibition (GI)” value in assay [1] and in assay [2] were 30% and 33%, respectively.

`CC(C)C[C@@H]1C(=O)N[C@H](Cc2ccccc2)C(=O)N[C@H](CC(C)C)C(=O)N[C@H](CC(C)C)C(=O)N[C@H](C(C)C)C(=O)N1C` (cyclo([dF][dL][dL][dV][dNMeL])): the “growth inhibition (GI)” value in assay [1] is recorded as 11%; in assay [2] it was 30%.

On to `CC(C)C[C@@H]1C(=O)N[C@H](CC(C)C)C(=O)N(C)[C@H](C(C)C)C(=O)N[C@H](CC(C)C)C(=O)N[C@H](Cc2ccccc2)C(=O)N1C` (cyclo([dF][dNMeL][dL][dNMeV][dL])), for which the “growth inhibition (GI)” value in assay [1] stood at 0%; in assay [2], 25%.

Consider `CC(C)C[C@@H]1NC(=O)[C@H](C(C)C)NC(=O)[C@H](CC(C)C)N(C)C(=O)[C@@H](CC(C)C)NC(=O)[C@@H](Cc2ccccc2)NC1=O` (cyclo([dL][NMeL]VL[dF])), for which the “growth inhibition (GI)” value was determined as 59% in assay [1] and 58% in assay [2].
